Assay results published in ChEMBL document CHEMBL1240455, “Synthesis of 5-[alkoxy-(4-nitro-phenyl)-methyl]-uridines and study of their cytotoxic activity” (Eur J Med Chem, 2010).
Values after ≈ are worked out from the molar mass of the structure shown.

Assays:
A549 = assay: Cytotoxicity against human A549 cells after 72 hrs by MTT assay; assay type: functional, cell-based
Method in brief: (§1)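 Cells seeded at 2500–30,000 per well by cell type and pre-incubated 24 h at 37 °C, 5% CO2. Compounds dissolved in 10% DMSO, added as four-fold dilutions at time zero, tested in quadruplicate. Exposure 72 h at 37 °C, 5% CO2, 100% humidity. MTT then added for 1–4 h, formazan dissolved overnight at 37 °C, OD read at 540 nm. IC50 taken from dose-response curves relative to control wells.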

[1] = Cytotoxicity against human CEM-DNR-B cells after 72 hrs by MTT assay; assay type: functional, cell-based; method in brief: as §1
K562 [2] = assay: Cytotoxicity against human K562 cells after 72 hrs by MTT assay; assay type: functional, cell-based; method in brief: as §1
CCRF-CEM [3] = assay: Cytotoxicity against human CEM cells after 72 hrs by MTT assay; assay type: functional, cell-based; method in brief: as §1
K562 [4] = assay: Cytotoxicity against human paclitaxel-resistant K562 cells after 72 hrs by MTT assay; assay type: functional, cell-based; method in brief: as §1
CCRF-CEM [5] = assay: Induction of apoptosis in human CEM cells using propidium iodide staining at IC50 concentration after 24 hrs by flow cytometry; assay type: functional
CCRF-CEM [6] = assay: Cell cycle arrest in human CEM cells assessed as accumulation at G0/G1 phase using propidium iodide staining at IC50 concentration after 24 hrs by flow cytometry; assay type: functional
CCRF-CEM [7] = assay: Induction of mitotic arrest in human CEM cells assessed as pH3Ser10 positive cells at IC50 concentration after 24 hrs by flow cytometry; assay type: functional
CCRF-CEM [8] = assay: Inhibition of RNA synthesis in human CEM cells assessed as BrU incorporation using propidium iodide staining at IC50 concentration after 24 hrs by flow cytometry; assay type: functional; parameters: scale not given: the % may be the effect or the level left
Method in brief: (§2)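 RNA synthesis measured by flow cytometry of incorporated 5-bromouridine, detected with a cross-reacting anti-BrdU antibody. CEM cells exposed at 1× and 5× IC50 for 3, 6, 9 and 24 h and pulsed for 30 min at 37 °C before harvest. Fixed 15 min in 1% paraformaldehyde/0.05% NP-40 in PBS and stored at 4 °C at least overnight. Stained with primary and FITC secondary antibodies, 30 min each at room temperature.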

CCRF-CEM [9] = assay: Induction of apoptosis in human CEM cells using propidium iodide staining at 5 times IC50 concentration after 24 hrs by flow cytometry; assay type: functional
CCRF-CEM [10] = assay: Cell cycle arrest in human CEM cells assessed as accumulation at G2/M phase using propidium iodide staining at IC50 concentration after 24 hrs by flow cytometry; assay type: functional
[11] = test system: Staphylococcus haemolyticus; assay: Antimicrobial activity against Staphylococcus haemolyticus after 24 hrs; assay type: functional
Method in brief: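 MIC taken as the lowest concentration preventing bacterial growth after 24 h incubation at 37 °C. Strains came from the Czech Collection of Microorganisms or from clinical isolates of hospital patients.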

CCRF-CEM [12] = assay: Inhibition of DNA synthesis in human CEM cells assessed as BrDU incorporation using propidium iodide staining at IC50 concentration after 24 hrs by flow cytometry; assay type: functional; parameters: scale not given: the % may be the effect or the level left
Method in brief: (§3)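 CEM cells exposed at 1× and 5× IC50 for 3, 6, 9 and 24 h, then pulsed with BrdU for 30 min at 37 °C. Cells fixed overnight in ice-cold 70% ethanol and DNA denatured in 2 M HCl for 30 min. Neutralised with 0.1 M sodium borate, then stained with anti-BrdU antibody, FITC secondary, and propidium iodide/RNase. Read by flow cytometry at 488 nm.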

Staphylococcus aureus [13] = assay: Antimicrobial activity against Staphylococcus aureus CCM 3953 after 24 hrs; assay type: functional; details: CCM 3953, 24 h
CCRF-CEM [14] = assay: Inhibition of RNA synthesis in human CEM cells assessed as BrU incorporation using propidium iodide staining at 5 times IC50 concentration after 24 hrs by flow cytometry; assay type: functional; parameters: scale not given: the % may be the effect or the level left; method in brief: as §2
Staphylococcus aureus [15] = assay: Antimicrobial activity against methicillin-resistant Staphylococcus aureus after 24 hrs; assay type: functional
CCRF-CEM [16] = assay: Cell cycle arrest in human CEM cells assessed as accumulation at S phase using propidium iodide staining at IC50 concentration after 24 hrs by flow cytometry; assay type: functional
CCRF-CEM [17] = assay: Induction of mitotic arrest in human CEM cells assessed as pH3Ser10 positive cells at 5 times IC50 concentration after 24 hrs by flow cytometry; assay type: functional
CCRF-CEM [18] = assay: Inhibition of DNA synthesis in human CEM cells assessed as BrDU incorporation using propidium iodide staining at 5 times IC50 concentration after 24 hrs by flow cytometry; assay type: functional; parameters: scale not given: the % may be the effect or the level left; method in brief: as §3
Enterococcus faecalis = assay: Antimicrobial activity against Enterococcus faecalis CCM 4224 after 24 hrs; assay type: functional; details: CCM 4224, 24 h
CCRF-CEM [19] = assay: Cell cycle arrest in human CEM cells assessed as accumulation at G0/G1 phase using propidium iodide staining at 5 times IC50 concentration after 24 hrs by flow cytometry; assay type: functional
Method in brief: (§4)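 CEM T-lymphoblastic leukemia cells were exposed to compound at 1× and 5× IC50 over a 24 h interval. DNA content was measured by flow cytometry with a 488 nm laser.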

CCRF-CEM [20] = assay: Cell cycle arrest in human CEM cells assessed as accumulation at G2/M phase using propidium iodide staining at 5 times IC50 concentration after 24 hrs by flow cytometry; assay type: functional; method in brief: as §4
CCRF-CEM [21] = assay: Cell cycle arrest in human CEM cells assessed as accumulation at S phase using propidium iodide staining at 5 times IC50 concentration after 24 hrs by flow cytometry; assay type: functional; method in brief: as §4

SMILES	IC50 (A549; a549)	IC50 [1]	IC50 (K562 [2]; k562)	IC50 (CCRF-CEM [3]; ccrf-cem)	IC50 (A549; Homo sapiens, A549, 72 h)	IC50 ([1]; Homo sapiens, 72 h)	IC50 (K562 [2]; Homo sapiens, K562, 72 h)	IC50 (K562 [4]; Homo sapiens, K562, 72 h)	Activity (CCRF-CEM [5])	Activity (CCRF-CEM [6])	Activity (CCRF-CEM [7])	Activity (CCRF-CEM [8])	Activity (CCRF-CEM [9])	Activity (CCRF-CEM [10])	Activity (CCRF-CEM [12])	Activity (CCRF-CEM [14])	IC50 (CCRF-CEM [3]; Homo sapiens, CCRF-CEM, 72 h)	Activity (CCRF-CEM [16])	Activity (CCRF-CEM [17])	Activity (CCRF-CEM [18])	also measured
CCCCCCCOC(c1ccc([N+](=O)[O-])cc1)c1cn([C@@H]2O[C@H](CO)[C@@H](O)[C@H]2O)c(=O)[nH]c1=O (stereo in doubt; (-)-8g)	69.9 µM	95.6 µM	36.7 µM	29 µM																	IC50 (K562 [4]; k562): 52.3 µM
CCCCCCCOC(c1ccc([N+](=O)[O-])cc1)c1cn([C@@H]2O[C@H](CO)[C@@H](O)[C@H]2O)c(=O)[nH]c1=O (stereo in doubt; (+)7g)				12.8 µM	39.8 µM	104 µM	33.6 µM	42.8 µM													
CCCCCCCCOC(c1ccc([N+](=O)[O-])cc1)c1cn([C@@H]2O[C@H](CO)[C@@H](O)[C@H]2O)c(=O)[nH]c1=O (single isomer, unassigned; (+))					38.7 µM	34.6 µM	15.1 µM	33.1 µM	7%	42.36%	2.05%	58.1%	76%	9.83%	46.03%	1.44%	11.4 µM	47.81%	0.03%	6.01%	MIC [11]: 200 µM (≈ 102 µg/mL); MIC (Staphylococcus aureus [13]): 100 µM (≈ 50.8 µg/mL); MIC (Staphylococcus aureus [15]): 100 µM (≈ 50.8 µg/mL); MIC (Enterococcus faecalis): 200 µM (≈ 102 µg/mL)
Nc1nc(F)nc2c1ncn2[C@@H]1O[C@H](CO)[C@@H](O)[C@@H]1O [FLUDARABINE]					47.4 µM	1.01 µM	267 µM	0.26 µM	62.1%	39.66%	0.28%	7.62%	74.84%	19.5%	14.12%	8.92%	19.5 µM	40.84%	0.01%	10.37%	Activity (CCRF-CEM [19]): 42.11%; Activity (CCRF-CEM [20]): 4.95%; Activity (CCRF-CEM [21]): 52.94%
CCCCCCOC(c1ccc([N+](=O)[O-])cc1)c1cn([C@@H]2O[C@H](CO)[C@@H](O)[C@H]2O)c(=O)[nH]c1=O (stereo in doubt; (+)-7f)					121 µM	131 µM	58.4 µM	141 µM									39.8 µM				
Nc1nc2[nH]cnc2c(=S)[nH]1 [THIOGUANINE]					2.82 µM	9.47 µM	1.54 µM	3.9 µM	11.27%	43.42%	1.21%	45.84%	18.69%	7.19%	35.32%	48.93%	2.98 µM	49.39%	0.43%	19.82%	Activity (CCRF-CEM [19]): 43.58%; Activity (CCRF-CEM [20]): 9.95%; Activity (CCRF-CEM [21]): 46.47%
CCCCCCCCCOC(c1ccc([N+](=O)[O-])cc1)c1cn([C@@H]2O[C@H](CO)[C@@H](O)[C@H]2O)c(=O)[nH]c1=O (single isomer, unassigned; (-))	29.1 µM	33.8 µM	13 µM	10 µM						43.38%	1.74%	57.26%		8.83%	47.38%	1.9%		47.79%	0.04%	0.95%	IC50 (K562 [4]; k562): 23.9 µM
CCCCCCCCOC(c1ccc([N+](=O)[O-])cc1)c1cn([C@@H]2O[C@H](CO)[C@@H](O)[C@H]2O)c(=O)[nH]c1=O (stereo in doubt; (-)-8h)	39.7 µM	36.6 µM	24.7 µM	16.9 µM					5%	40.02%	1.68%	56.18%	71%	11.33%	48.73%	1.61%		48.56%	0.01%	6.67%	IC50 (K562 [4]; k562): 34.4 µM
CCCCCCCCCOC(c1ccc([N+](=O)[O-])cc1)c1cn([C@@H]2O[C@H](CO)[C@@H](O)[C@H]2O)c(=O)[nH]c1=O (stereo in doubt; (+)-7i)					23.1 µM	32.3 µM	10.9 µM	14.6 µM	4%	40.95%	1.66%	60.22%	83%	11.25%	52.17%	0.8%	7.9 µM	47.81%	0.25%	2.95%	MIC [11]: 100 µM (≈ 52.2 µg/mL); MIC (Staphylococcus aureus [13]): 50 µM (≈ 26.1 µg/mL); MIC (Staphylococcus aureus [15]): 50 µM (≈ 26.1 µg/mL); MIC (Enterococcus faecalis): 50 µM (≈ 26.1 µg/mL)
CCCCCCOC(c1ccc([N+](=O)[O-])cc1)c1cn([C@@H]2O[C@H](CO)[C@@H](O)[C@H]2O)c(=O)[nH]c1=O (single isomer, unassigned; (-))	156 µM	146 µM	64.5 µM	45.5 µM																	IC50 (K562 [4]; k562): 137 µM
